Measurements collected from several papers.
Protocols differ between the studies behind these lines. Converted amounts (≈) assume the structure as drawn.

O=C(Nc1ccc2[nH]ccc2c1)c1ccc(COC(Cn2ccnc2)c2ccc(Cl)cc2Cl)cc1 (stereo not drawn) has an MIC80 of 128 µg/mL (≈ 253 µM) (Nakaseomyces glabratus; microbial growth, broth dilution).
C/C(=N/NC(=O)c1cn(-c2ccccc2)nc1-c1ccccc1)c1c(O)cc(C)oc1=O gave an MIC of 50 µg/mL (≈ 117 µM) (Bacillus subtilis; microbial growth).
With OC(Cn1cncn1)(Cn1cncn1)c1ccc(F)cc1F the MIC was 8 µg/mL (≈ 26.1 µM) (Cryptococcus neoformans; microbial growth, broth dilution; H99; 48 h).
O=C(Nc1ccc(Cl)cc1)c1ccc(COC(Cn2ccnc2)c2ccc(Cl)cc2Cl)cc1 (stereo not drawn) gave an MIC80 of 0.125 µg/mL (≈ 0.25 µM) (Nakaseomyces glabratus; microbial growth, broth dilution).
CC(=O)ON=C1C=CC(=C(C#N)c2ccccc2)C=C1 has an MIC of 16 µg/mL (≈ 60.5 µM) (Nakaseomyces glabratus; microbial growth, broth dilution; ATCC15126; 48 h).
The MIC of C/C(=N/NC(=O)c1cn(-c2ccccc2)nc1-c1ccc(F)cc1)c1c(O)cc(C)oc1=O is reported as 70 µg/mL (≈ 157 µM) (Bacillus subtilis; microbial growth).
O=C(Nc1ccc2cccnc2c1)c1ccc(COC(Cn2ccnc2)c2ccc(Cl)cc2Cl)cc1 (stereo not drawn) has an MIC80 of 8 µg/mL (≈ 15.5 µM) (Nakaseomyces glabratus; microbial growth, broth dilution).
For C=CC(=O)ON=C1C=CC(=C(C#N)c2ccccc2)C=C1, the MIC was 16 µg/mL (≈ 57.9 µM) (Nakaseomyces glabratus; microbial growth, broth dilution; ATCC15126; 48 h).
CCOC(=O)/C=C1/SC(N/N=C/c2c(-c3ccc(OC)cc3)nc3ncccn23)=NC1=O has an inhibition zone of 11 mm (Bacillus subtilis; microbial growth, well diffusion; ATCC6051; 100 µg/mL).
C#CCOC(=O)ON=C1C=CC(=C(C#N)c2ccccc2)C=C1 has an MFC of 16 µg/mL (≈ 52.6 µM) (Nakaseomyces glabratus; microbial killing, broth dilution; ATCC15126; 48 h).
C/C(=N/NC(=O)c1cn(-c2ccccc2)nc1-c1ccc(Cl)cc1)c1c(O)cc(C)oc1=O gave an MIC of 70 µg/mL (≈ 151 µM) (Bacillus subtilis; microbial growth).
O=C(Nc1cccc(Br)c1)c1ccc(COC(Cn2ccnc2)c2ccc(Cl)cc2Cl)cc1 (stereo not drawn) has an MIC80 of 0.125 µg/mL (≈ 0.229 µM) (Nakaseomyces glabratus; microbial growth, broth dilution).
With CC(=O)N1CCN(c2ccc(OCC3COC(Cn4ccnc4)(c4ccc(Cl)cc4Cl)O3)cc2)CC1 (stereo not drawn) the MIC was 8 µg/mL (≈ 15.1 µM) (Nakaseomyces glabratus; microbial growth, broth dilution; ATCC15126; 48 h).
For O=C(Nc1ccc2ccccc2c1)c1ccc(COC(Cn2ccnc2)c2ccc(Cl)cc2Cl)cc1 (stereo not drawn), the MIC80 was 64 µg/mL (≈ 124 µM) (Nakaseomyces glabratus; microbial growth, broth dilution).
With C#CCON=C1C=CC(=C(C#N)c2ccccc2)C=C1 the MFC was 32 µg/mL (≈ 123 µM) (Nakaseomyces glabratus; microbial killing, broth dilution; ATCC15126; 48 h).
